Screening results: PubChem BioAssay, several laboratories
C8 TRAIL sens = caspase-8 TRAIL sensitization; NB7+C8 cells + TRAIL, ATPlite viability luminescence; inhibition (viability loss, TRAIL sensitization), % at 10 µM; 360,000 compounds, 1% hits;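 active means compounds causing at least 50% loss of cell viability in the single-dose screen, relative to plate controls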
APP 5'UTR act = APP 5'UTR luciferase reporter activation. SH-SY5Y APP 5'UTR luciferase reporter, luminescence; zero percent = DMSO vehicle wells. activation, % at 2 µM. 190,000 compounds, 1% hits. AID 1276;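 active means activation above a set limit, based on mean plus 3 SD of controls, cut at about 140% in these data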
FLuc inh counter = Photinus pyralis luciferase inhibition counter-screen; ATPLite firefly luciferase biochemical luminescence, 10 min; inhibition, % at 10 µM; 200,000 compounds, 1.5% hits;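 active means inhibition above about 50% when tested at 10 µM, limit read from the data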
Target sequence (P08659 whole entry, looked up): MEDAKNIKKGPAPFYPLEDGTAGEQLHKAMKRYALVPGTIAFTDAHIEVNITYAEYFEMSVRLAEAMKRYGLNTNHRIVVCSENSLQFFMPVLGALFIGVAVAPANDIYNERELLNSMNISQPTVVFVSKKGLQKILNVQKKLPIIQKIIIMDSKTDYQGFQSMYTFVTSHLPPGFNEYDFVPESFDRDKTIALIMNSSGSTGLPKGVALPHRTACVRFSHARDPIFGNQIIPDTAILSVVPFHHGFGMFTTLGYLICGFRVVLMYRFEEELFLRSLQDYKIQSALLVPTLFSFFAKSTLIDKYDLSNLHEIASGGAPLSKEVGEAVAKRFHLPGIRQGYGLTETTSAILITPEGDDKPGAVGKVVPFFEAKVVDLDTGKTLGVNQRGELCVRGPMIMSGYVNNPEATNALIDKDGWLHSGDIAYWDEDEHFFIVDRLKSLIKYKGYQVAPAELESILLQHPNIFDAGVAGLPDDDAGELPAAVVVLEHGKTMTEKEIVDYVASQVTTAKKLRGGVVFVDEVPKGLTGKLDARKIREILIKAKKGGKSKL
FLuc act counter = firefly luciferase counter-screen for stimulation assays; 200,000 tested, under 10 active; ATPlite luciferase biochemical, luminescence, 10 min; 0 = ATP-free wells, 1 = DMSO control; activation factor at 10 µM;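 active means luciferase activation factor, scaled between plate controls, of at least 2 with compound at 10 µM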
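System: cell-free luciferase reagent; medium: PBS as buffer for the ATP substrate; doses: test compounds dosed from 2 mM stocks in 100% DMSO; incubation: 10 min, room temperature; measured by: luminescence from luciferase reaction; read-out: luciferase activation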
NF-kB neuron act = compounds increasing NF-kB expression in human neuronal cells. NF-kB reporter expression; active compounds read high. fold change at 12.5 µM. 190,000 compounds, 1.6% hits; in the data active means fold change above about 3.3
PPC-1+TRAIL kill = kills PPC-1 cancer cells in the presence of TRAIL; PPC-1 cells + TRAIL, ATPLite viability luminescence; cell killing (% activity), % at 4 µM or 5 µM; 220,000 compounds, 0.41% hits; AID 1443;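 active means cell killing above 50% in the first pass at 4 µM, then a duplicate retest at 5 µM averaging 50% or more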;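 further: plate controls were cells with TRAIL plus DMSO for no effect and medium-only wells lacking cells for full effect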
Active calls of the source: *. The list is not random: actives were taken first. Their share in the collection is about 2.2%.

Screening C#CCOCCOCCOCCNc1nc(N2CCN(C(=O)CCCCCCCCCCNC(=O)[C@H]([C@@H](C)CC)n3cc(CCCCCN)nn3)CC2)nc(N2CCN(C(=O)CCCCCCCCCCNC(=O)[C@@H]([C@H](C)O)n3cc(C)nn3)CC2)n1 returned C8 TRAIL sens 91.7*.
Screening Cc1cccc2cc(-c3nc4ccc(C(=O)O)cc4[nH]3)c(=O)oc12 returned C8 TRAIL sens 54.2*.
For O=C(/C=C/c1ccc(F)cc1)NC(=S)Nc1ccccc1C(=O)NC1CCCCC1 the results were C8 TRAIL sens 58.8*, APP 5'UTR act -3.9, FLuc inh counter 0.5, FLuc act counter 1, NF-kB neuron act 2.39 and PPC-1+TRAIL kill 17.9.
`COc1ccccc1/C=C/C(=O)Nc1ccc2c(c1)CCC2` gave C8 TRAIL sens 10.3, APP 5'UTR act 176.2*, FLuc inh counter 25.4, FLuc act counter 0.7, NF-kB neuron act 7.78* and PPC-1+TRAIL kill 1.0.
For CCOC(=O)CN(c1sc(C)c(C)c1C(=O)OCC)S(=O)(=O)c1ccc(C)cc1 the results were C8 TRAIL sens -0.5.
`NC(=S)Nc1cccc(O)c1` gave C8 TRAIL sens 13.0 and PPC-1+TRAIL kill 25.8.
For CCOC(=O)C1CCCN(C(=O)c2cc(S(=O)(=O)N3CCCCC3)ccc2C)C1 (stereo unspecified) the results were C8 TRAIL sens -6.4 and PPC-1+TRAIL kill 2.6.
Screening O=C1C=C(Nc2ccc(F)cc2)c2ccccc2C1=O returned C8 TRAIL sens 58.3*.
For Cc1ccc(NC(=S)N(C)Cc2cn(C)c3ccccc23)cc1 the results were C8 TRAIL sens -11.2, APP 5'UTR act -5.2, FLuc inh counter -5.8, FLuc act counter 1.1, NF-kB neuron act 1.08 and PPC-1+TRAIL kill -3.6.
For O=C(COc1cc2oc(=O)c3c(c2cc1Cl)CCCC3)N1C[C@H]2C[C@@H](C1)c1cccc(=O)n1C2 the results were C8 TRAIL sens -12.4.
CCOC(=O)C1=C(O)C(=O)N(Cc2ccccc2)CC1 was read as C8 TRAIL sens -3.8, APP 5'UTR act -0.3, FLuc inh counter -4.0, FLuc act counter 1, NF-kB neuron act 1.25 and PPC-1+TRAIL kill 0.8.
Cc1cc(C2=NNC(=NC3CC3)SC2)c(C)n1-c1ccccc1F was read as C8 TRAIL sens 94.5*, APP 5'UTR act -69.5, FLuc inh counter 95.5*, FLuc act counter 0, NF-kB neuron act 0.18 and PPC-1+TRAIL kill 63.9*.
`CC(C)(C)N1C(=O)c2ccccc2NC(=O)C1C(=O)NCCc1ccccc1` (stereo unspecified) gave C8 TRAIL sens -1.5.
For Cc1ccc(S(=O)(=O)N(C)C[C@H]2Oc3ncc(Br)cc3C(=O)N([C@H](C)CO)C[C@@H]2C)cc1 the results were C8 TRAIL sens 4.9.
Screening COc1ccccc1-c1ccc(Nc2ccc(C(=O)N3CCOCC3)cc2)nn1 returned C8 TRAIL sens 3.3, APP 5'UTR act 1.6, FLuc inh counter -1.5, FLuc act counter 1, NF-kB neuron act 1.32 and PPC-1+TRAIL kill 34.3.
`CCOc1ccccc1C(=O)N1CCN(c2cccc(Cl)c2)CC1` gave C8 TRAIL sens 4.4, APP 5'UTR act -94.5, FLuc inh counter -5.9, FLuc act counter 1.1, NF-kB neuron act 4* and PPC-1+TRAIL kill 6.7.
For COc1ccccc1N(CC(O)CN1CCCCC1)S(=O)(=O)c1ccc(C)cc1 (stereo unspecified) the results were C8 TRAIL sens -15.2.
`Cc1ccnc(NC(=O)CCC(=O)N(CC(=O)NCc2ccc(F)cc2)Cc2ccccc2)c1` gave C8 TRAIL sens -26.0.
Screening CCC(=O)NC(=S)Nc1ccc2oc(-c3ccc(OC)cc3)nc2c1 returned C8 TRAIL sens 14.2, APP 5'UTR act 137.2*, FLuc inh counter 0.9, FLuc act counter 1, NF-kB neuron act 1.8 and PPC-1+TRAIL kill 6.9.
Screening COc1ccc(Cl)cc1NC(=S)N1CCN(S(C)(=O)=O)CC1 returned C8 TRAIL sens 0.5 and PPC-1+TRAIL kill 19.0.
`Oc1ccc(/C=N/Nc2nn3cnnc3c3ccccc23)cc1` gave C8 TRAIL sens 62.6* and PPC-1+TRAIL kill 34.2.
